High-throughput results as filed in PubChem BioAssay.
T cruzi repl: blocks replication of Trypanosoma cruzi. T. cruzi beta-gal in NIH3T3, luminescence, 90 h. inhibition, % (test concentration not listed). 300,000 tested, 1.4% active;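 active = mean inhibition across valid replicates above about 55%, limit read from the data; inconclusive = mean below that limit but half or more replicates reach it; inactive = mean below it, under half of replicates reach it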;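 also: signal also drops with host cell toxicity which is not excluded here; higher percent means less beta-gal luminescence so fewer parasites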
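Incubation – ≥90 h infection period, 3 h prior cell attachment · System – NIH/3T3 fibroblasts plus reporter T. cruzi · Doses – compound pinned at 50 nL/well, DMSO · Read-out basis – percent inhibition of parasite-derived β-gal signal · Signal – luminescent β-galactosidase signal after 60 min lysis · Also added – 5000 T. cruzi trypomastigotes/well · Medium – Low-serum DMEM with 2% FBS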
CHOP inhibitor: blocks CHOP induction under ER stress. CHO-K1 CHOP-promoter luciferase, tunicamycin-induced, 15-18 h. inhibition, % at 10 µM. 220,000 tested, 3.8% active. AID 2732;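 active = compounds that reduced the stress-induced luciferase reporter signal by more than about 70% of percent inhibition, limit read from the data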
PREPL inh: inhibits the human prolyl oligopeptidase-like enzyme; Q4J6C6; recombinant PREPL, fluorescence polarization activity-based probe; 320,000 tested, 0.68% active; inhibition, % at 5.96 µM; in the data active = inhibition above about 43%
Target sequence (Q4J6C6 whole entry, looked up): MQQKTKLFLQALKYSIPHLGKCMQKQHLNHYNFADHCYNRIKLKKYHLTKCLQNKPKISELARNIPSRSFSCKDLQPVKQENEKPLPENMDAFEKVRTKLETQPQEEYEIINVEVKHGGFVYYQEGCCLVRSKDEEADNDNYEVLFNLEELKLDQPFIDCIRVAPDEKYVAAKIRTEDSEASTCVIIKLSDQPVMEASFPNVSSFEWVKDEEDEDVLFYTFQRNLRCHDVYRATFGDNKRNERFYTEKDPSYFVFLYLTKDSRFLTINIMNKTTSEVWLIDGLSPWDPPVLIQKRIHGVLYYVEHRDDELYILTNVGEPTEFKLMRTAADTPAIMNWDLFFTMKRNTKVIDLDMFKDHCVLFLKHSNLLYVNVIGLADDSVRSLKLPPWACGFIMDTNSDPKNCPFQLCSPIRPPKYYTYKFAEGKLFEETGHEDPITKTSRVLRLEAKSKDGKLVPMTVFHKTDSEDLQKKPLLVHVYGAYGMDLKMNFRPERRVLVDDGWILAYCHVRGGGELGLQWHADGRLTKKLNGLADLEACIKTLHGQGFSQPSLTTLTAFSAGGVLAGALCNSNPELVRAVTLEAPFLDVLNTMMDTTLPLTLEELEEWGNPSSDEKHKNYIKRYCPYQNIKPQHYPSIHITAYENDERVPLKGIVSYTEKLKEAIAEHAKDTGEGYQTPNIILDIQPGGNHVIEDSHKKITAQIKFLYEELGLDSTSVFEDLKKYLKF
NR3A LBD binder: modulates the human NR3A ligand-binding domain | NR3A LBD differential scanning fluorimetry, Tm shift; 0% = protein alone, 100% = glycine-bound protein | Tm shift relative to glycine control, % at 25 µM | 340,000 tested, 2.5% active | AID 1259313;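 active = melting temperature shift of at least 10% of the positive control shift, at one fixed dose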
CSC inhib: blocks cancer stem cells; cancer stem cell-like cells viability, luminescence; inhibition, % at 7.5 µM; 300,000 tested, 1.1% active; in the data active = inhibition above about 75%; inconclusive = no clear call, values can overlap the other calls; tested in HMLE shEcad cells
Beta apoptosis: blocks beta cell apoptosis. INS-1E cytokine-induced death, ATP luminescence, 48 h; percent of positive-control rescue, neutral wells zero. protection from apoptosis, % (no concentration beside the values). 300,000 tested, 0.8% active;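 active = Every replicate reaches about 75%, or at least half do and their mean reaches it too, limit read from the data; inconclusive = At least half of replicates reach the limit but their mean does not; inactive = Under half of replicates reach the limit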;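 also: higher means more ATP so stronger rescue from cytokine killing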
Large screens that a line does not name were inactive. Only some compounds are listed: those with a hit (about 6.7% of all), similar ones and a draw of the others.

C=CCn1cccc(/C=C/C(=O)c2ccc(C(C)(C)C)cc2)c1=S	CSC inhib 111
CC(C)(C)[C@@H]1CCC(=O)N(CC[C@H](Sc2ccccc2)c2ccccc2)CC1	CSC inhib 104.4 (no result: CHOP inhibitor)
Cc1nc(S(=O)(=O)N2CCN(C3c4ccccc4-c4ccccc43)CC2)cn1C	none
Nc1c(-c2ccc(Cl)cc2)cnc2c(-c3ccc(F)cc3)cnn12	none (no result: CHOP inhibitor)
NC(=O)c1ccccc1NC(=O)c1ccoc1	none (no result: CHOP inhibitor)
COc1ccc(CN(C(=O)/C=C/C(=O)c2ccc(OC)cc2O)C(C(=O)NC2CCCCC2)c2ccncc2)cc1 (configuration not stated)	none
CCOC(=O)C1=CC[C@H]2c3c(c4ccccc4n3C)C(=O)C1N2C(=O)OC(C)(C)C	none (no result: T cruzi repl, CHOP inhibitor)
CCSc1nnc(NC(=O)/C=C/c2ccc3c(c2)OCO3)s1	none (no result: NR3A LBD binder)
CCN(CC)C(=O)CSc1nnc(CSc2ncccn2)n1C	none
CCCCNC(=S)N(C)/N=C/c1ccccc1F	CHOP inhibitor 77.2
COc1ccc(NC(=O)c2cc3n(n2)C(C(F)(F)F)CC(c2ccco2)N3)cc1 (configuration not stated)	none
CCOC(=O)c1c(-c2cccc([N+](=O)[O-])c2)csc1N	none
CNC(=O)CN1C(=O)C2C3C=CC(C3)C2C1=O (configuration not stated)	CHOP inhibitor 78
COc1ccc(NC(=O)Nc2cccs2)cc1Cl	NR3A LBD binder 30 (no result: CSC inhib)
O=C(NC1(Cc2ccccc2)CCN(CCCc2ccccc2)C1=O)c1ccccc1 (configuration not stated)	Beta apoptosis 111.3 (no result: T cruzi repl, CHOP inhibitor)
COCCn1nnnc1CN(Cc1cccnc1)Cc1cc2cc(OC)ccc2[nH]c1=O	none (no result: PREPL inh, CSC inhib, Beta apoptosis)
O=C(Nc1nnc(Cc2c[nH]c3ccccc23)s1)c1ccc(Cl)cc1Cl	NR3A LBD binder 25.7
COc1cccc(-c2nc(-c3ccc(NC(=O)c4cccs4)cc3)no2)c1	NR3A LBD binder 15
CN(C)S(=O)(=O)c1ccc(C(=O)Nc2ccn(C)n2)cc1	none (no result: CHOP inhibitor)
Nc1cc(=O)[nH]c(SCC(=O)Nc2cccc(Cl)c2Cl)n1	none
O=C(Cn1cc(S(=O)(=O)N2CCN(c3ccccc3F)CC2)c2ccccc2c1=O)NCCCN1CCCCCC1	none
Cc1ccc(C(=O)N2CCCCC2)cc1S(=O)(=O)N1CCOCC1	none (no result: CHOP inhibitor, Beta apoptosis)
Cc1ccc(NC(=O)CSc2ccc(C(N)=O)cc2[N+](=O)[O-])cc1C	none
CC(=O)N/C(=C\c1ccccc1)C(=O)OCC(=O)NC1CCS(=O)(=O)C1 (configuration not stated)	none (no result: T cruzi repl, CHOP inhibitor)
Cc1ccc(-c2cc(C(=O)Nc3cc(C)ccc3C)[nH]n2)c(O)c1	none (no result: CSC inhib)
Cc1cc(C)nc(NC(=O)/C=C/c2cccs2)c1	CSC inhib 86
Cc1nc(NC(=O)c2ccc(F)cc2)sc1C(=O)Nc1ccc2c(c1)CCC2	CHOP inhibitor 82
COCC(=O)Nc1ccc(C(=O)Nc2ccccc2Cl)cc1	none (no result: NR3A LBD binder)
CC(=O)N(Cc1ccc(F)cc1)C1=C(NCCc2ccccc2)C(=O)c2ccccc2C1=O	Beta apoptosis 105.9 (no result: CHOP inhibitor)
O=C(COc1cccnc1[N+](=O)[O-])N1N=C(c2ccc(Cl)cc2)CC1c1ccco1 (configuration not stated)	T cruzi repl 56.5
Cc1ccc(C(=O)N2[C@@H]3CN(C)C(=O)[C@@]2(Cc2ccccc2)[C@H]2C(=O)N(Cc4ccccc4)C(=O)[C@@H]32)cc1	NR3A LBD binder 17 (no result: T cruzi repl, CHOP inhibitor, PREPL inh, CSC inhib, Beta apoptosis)
COc1ccc(OCC(=O)Nc2ccc(N3CCCCC3)cc2)cc1	NR3A LBD binder 19
CCC(C)(C)NC(=O)C(c1cccn1C)N(C(=O)Cn1nnc2ccccc21)c1ccc(OC)cc1 (configuration not stated)	NR3A LBD binder 11
CC(C)=CCN1CCN(Cc2cnc(-c3ccccc3)s2)CC1CCO (configuration not stated)	none
CCOc1ccc(C(=O)NCC(=O)OCc2c(F)cccc2Cl)cc1OCC	NR3A LBD binder 13.7
Cc1cc(C)c(C#N)c(SCC(=O)Nc2nnc(-c3ccccc3)s2)n1	T cruzi repl 55
O=C(Nc1cccc(Cl)c1)Nc1nc(-c2ccccc2)cs1	T cruzi repl inconclusive, NR3A LBD binder 30.8
N#CCCN1CCN(Cc2cc(-c3ccccc3)ccc2O)CC1	none
CCN1C(=O)[C@@H]2[C@H](C1=O)[C@@H]1C(=O)Nc3ccccc3C(=O)N1[C@@H]2c1cccc(Cl)c1	none (no result: CHOP inhibitor)
O=C1CCCN1C(=O)CSc1nnnn1-c1cccc(F)c1	none (no result: T cruzi repl, CHOP inhibitor)
O=C(Nc1ccc2c(c1)OCO2)c1ccc(COc2ccc3c(c2)CCC3)o1	CSC inhib 86.1
Nc1nonc1-n1nnc(C(=O)N/N=C/c2ccc3c(c2)OCO3)c1CSc1ccccc1	NR3A LBD binder 39 (no result: CHOP inhibitor)
NC(=O)c1ccc(N2CCN(c3ccccc3O)CC2)c([N+](=O)[O-])c1	none
Cc1ccc(NC(=O)c2ncn(CC(=O)N[C@H](C)c3cccc4ccccc34)n2)cc1C	NR3A LBD binder 18 (no result: T cruzi repl, CHOP inhibitor, PREPL inh, CSC inhib, Beta apoptosis)
N#Cc1ccc(-c2ccc(F)cc2)nc1Oc1ccccc1	none
Cc1ccc(OCC(=O)Nc2ccc(N3CCCC3)cc2)cc1C	none (no result: Beta apoptosis)
Cc1c(C)c2ccc(OC(C)C(=O)NCCCN3CCOCC3)c(C)c2oc1=O (configuration not stated)	none (no result: CHOP inhibitor)
CS(=O)(=O)N(CC(=O)Nc1ccccc1)Cc1ccc(Cl)cc1	none (no result: CSC inhib, Beta apoptosis)
N#C/C(=C\c1ccncc1)c1nc2ccccc2[nH]1	none (no result: PREPL inh, CSC inhib, Beta apoptosis)
NC(N)=NC(N)=Nc1ccc(SC(F)(F)F)cc1	Beta apoptosis 115.9
CC(=O)Nc1ccc(OC(=O)c2ccco2)cc1	none
Cc1ccc(C)c(S(=O)(=O)Nc2ccc(O)c(C(=O)O)c2)c1	none
CC1(C)[C@@H](O)CC[C@]2(C)C3C(O)C=C4[C@H]5C[C@@](C)(CO)CC[C@]5(C)CC[C@]4(C)[C@]3(C)CC[C@@H]12 (some centres not stated)	CSC inhib 125.7
COc1ccc(Oc2ccc(NC(=O)c3ccccc3C)cc2)cc1	NR3A LBD binder 17 (no result: CSC inhib)
COc1cccc(NC(=O)Nc2ccc3nc(C)c(C)nc3c2)c1	NR3A LBD binder 28 (no result: CHOP inhibitor)
CCCN1C(=O)SC(CC(=O)Nc2ccccc2)C1=O (configuration not stated)	none
Cc1ccc2c(C)c(C(=O)N3CCCC(C(N)=O)C3)oc2c1C (configuration not stated)	none (no result: CHOP inhibitor, PREPL inh, CSC inhib, Beta apoptosis)
NNc1nc2c(Cl)c(Cl)ccc2s1	NR3A LBD binder 11.1
COc1ccc2cc(CN(Cc3cccs3)Cc3nnnn3Cc3ccccc3)c(=O)[nH]c2c1	none
Cc1cccc(C)c1OCc1nc2ccccc2c(=O)n1/N=C/c1c[nH]c2ccccc12	T cruzi repl 69, CHOP inhibitor 85, NR3A LBD binder 31
COc1ccc(-n2nc3c(N4CCC(C(=O)NC5CCCCC5)CC4)nnc(C)c3c2C)cc1	none (no result: CHOP inhibitor)
C=CCn1c(SCC(=O)Nc2cccc(S(N)(=O)=O)c2)nc2sc(C)c(C)c2c1=O	none (no result: T cruzi repl, CHOP inhibitor)
COc1ccc(NC(=O)CSc2c3c(nc4cc(Cl)ccc24)CCCC3)cc1OC	NR3A LBD binder 14.0
